Consider two compounds from ChEMBL document CHEMBL2086311, “UDP made a highly promising stable, potent, and selective P2Y6-receptor agonist upon introduction of a boranophosphate moiety” (Bioorg Med Chem, 2012).

A short description of data set [1]: Drug degradation in KCl/HCl buffer assessed as 5-OMe-uridine-H-phosphonate formation by 31P-NMR analysis at pH 1.4. Type of data set: physicochemical. In a few lines: (§1)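 Sodium salt dissolved in KCl/HCl buffer pH 1.4 containing D2O, held at 37 °C. 31P NMR spectra taken at 15 min, 1 h or 24 h intervals, about every 24 h in multi-day runs. Hydrolysis rate taken from change in integration of one starting-material phosphate signal over time, fit to a pseudo-first-order model.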

Data set [2] is described as follows: Drug degradation in KCl/HCl buffer assessed as inorganic phosphate formation by 31P-NMR analysis at pH 1.4. Type of data set: physicochemical. In a few lines:
as §1

For data set [3], the target named is P2Y purinoceptor 6 (Homo sapiens, UniProt Q15077). In words: Agonist activity at human GFP-tagged P2Y6 receptor expressed in human 1321N1 cells assessed as intracellular calcium mobilization by fura2/AM-based fluorescence spectrophotometry. In kind it is functional, cell-based. The method in brief: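 Human P2Y2, P2Y4 or P2Y6 receptors with GFP fusion, stably expressed in 1321N1 astrocytoma cells (no endogenous P2X/P2Y), selected with 0.5 mg/mL G418. Cells on coverslips at ~80% density were loaded with 2 µM fura 2/AM plus 0.02% pluronic acid in Na-HBS pH 7.4 for 30 min at 37 °C. Nucleotide was superfused at 37 °C, usually 10^-8 to ≥10^-5 M, sometimes to 10^-4 M. Read-out was 340/380 nm excitation ratio at 510 nm emission. Values are mean maximal amplitude ± SE.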

The test system of data set [4] is Serum. Kind of data set: Drug metabolism in human serum assessed as nucleoside formation incubated up to 24 hrs by HPLC analysis. Type of data set: ADME, cell-free. The method in brief:
(§2)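 Samples held 0.1 mg compound with human blood serum (180 µL) and RPMI-1640 (540 µL) at 37 °C for 0–24 h. At each time point they were heated to 80 °C for 30 min, treated with CM Sephadex, centrifuged and chloroform-extracted. Analysis was reverse-phase HPLC on peak integrals. Degradation was taken relative to a no-serum control carried through the same workup, and half-lives came from the time course.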

Data set [5] relates to Serum. In words: Drug metabolism in human serum assessed as nucleoside 5'-monophosphate formation incubated up to 24 hrs by HPLC analysis. In kind it is ADME, cell-free. The method in brief: as §2
Data set [6] deals with T1, NPP1 (ectonucleotide pyrophosphatase/phosphodiesterase family member 1) (Homo sapiens, UniProt P22413).
T1 sequence (P22413 whole entry): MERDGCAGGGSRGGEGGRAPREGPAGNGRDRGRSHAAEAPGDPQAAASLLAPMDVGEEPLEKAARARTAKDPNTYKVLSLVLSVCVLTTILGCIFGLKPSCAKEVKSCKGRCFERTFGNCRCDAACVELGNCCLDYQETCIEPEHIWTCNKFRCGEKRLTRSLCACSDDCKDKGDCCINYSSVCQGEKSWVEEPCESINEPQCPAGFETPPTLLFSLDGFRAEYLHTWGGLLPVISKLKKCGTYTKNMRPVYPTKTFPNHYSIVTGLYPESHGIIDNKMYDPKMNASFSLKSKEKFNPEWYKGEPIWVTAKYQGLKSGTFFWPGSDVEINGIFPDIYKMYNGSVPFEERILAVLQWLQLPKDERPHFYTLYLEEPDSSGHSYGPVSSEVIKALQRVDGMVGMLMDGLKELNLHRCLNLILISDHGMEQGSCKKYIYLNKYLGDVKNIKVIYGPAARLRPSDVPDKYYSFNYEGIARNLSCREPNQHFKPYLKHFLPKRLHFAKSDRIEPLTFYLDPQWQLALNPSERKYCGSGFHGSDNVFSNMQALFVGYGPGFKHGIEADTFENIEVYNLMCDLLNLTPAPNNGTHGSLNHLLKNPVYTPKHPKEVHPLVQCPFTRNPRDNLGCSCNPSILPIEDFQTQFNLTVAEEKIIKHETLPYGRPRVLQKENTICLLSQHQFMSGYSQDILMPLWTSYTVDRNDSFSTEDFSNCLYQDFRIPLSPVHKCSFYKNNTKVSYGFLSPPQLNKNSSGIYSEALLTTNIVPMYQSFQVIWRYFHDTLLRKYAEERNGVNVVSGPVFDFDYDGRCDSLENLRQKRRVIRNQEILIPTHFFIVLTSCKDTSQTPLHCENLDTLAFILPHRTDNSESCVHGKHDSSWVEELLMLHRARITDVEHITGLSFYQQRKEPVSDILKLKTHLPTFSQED
In words: Hydrolytic stability of the compound assessed as human NPP1-mediated hydrolysis after 2 hrs by HPLC analysis. Type of data set: ADME. The note with it: human NPP1 enzyme, read-out: Activity. In a few lines: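 Human NPP1 extract (56.15 µg) pre-incubated 3 min at 37 °C in 1 mM CaCl2, 200 mM NaCl, 10 mM KCl, 100 mM Tris pH 8.5. Reaction started with 4 mM compound stock and stopped at 2 h in ice-cold 1 M perchloric acid, then neutralized with KOH. Reverse-phase HPLC. Nucleoside monophosphate peak area taken minus an acid-treated no-enzyme control. Mean of two experiments.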

Data set [7] is described as follows: Half life in human serum by HPLC analysis. Type of data set: ADME, cell-free. In a few lines: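 Compound (0.1 mg) incubated with human blood serum and RPMI-1640 medium at 37 °C for 0–24 h. Samples taken at 0.5–12 h intervals, heated to 80 °C for 30 min, treated with CM Sephadex and extracted with chloroform. Analysed by reverse-phase HPLC. Degradation from peak integration, corrected against a serum-free control given the same workup.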

The target of data set [8] is T2, NPP3 (ectonucleotide pyrophosphatase/phosphodiesterase family member 3) (Homo sapiens, UniProt O14638).
T2 sequence (O14638 whole entry): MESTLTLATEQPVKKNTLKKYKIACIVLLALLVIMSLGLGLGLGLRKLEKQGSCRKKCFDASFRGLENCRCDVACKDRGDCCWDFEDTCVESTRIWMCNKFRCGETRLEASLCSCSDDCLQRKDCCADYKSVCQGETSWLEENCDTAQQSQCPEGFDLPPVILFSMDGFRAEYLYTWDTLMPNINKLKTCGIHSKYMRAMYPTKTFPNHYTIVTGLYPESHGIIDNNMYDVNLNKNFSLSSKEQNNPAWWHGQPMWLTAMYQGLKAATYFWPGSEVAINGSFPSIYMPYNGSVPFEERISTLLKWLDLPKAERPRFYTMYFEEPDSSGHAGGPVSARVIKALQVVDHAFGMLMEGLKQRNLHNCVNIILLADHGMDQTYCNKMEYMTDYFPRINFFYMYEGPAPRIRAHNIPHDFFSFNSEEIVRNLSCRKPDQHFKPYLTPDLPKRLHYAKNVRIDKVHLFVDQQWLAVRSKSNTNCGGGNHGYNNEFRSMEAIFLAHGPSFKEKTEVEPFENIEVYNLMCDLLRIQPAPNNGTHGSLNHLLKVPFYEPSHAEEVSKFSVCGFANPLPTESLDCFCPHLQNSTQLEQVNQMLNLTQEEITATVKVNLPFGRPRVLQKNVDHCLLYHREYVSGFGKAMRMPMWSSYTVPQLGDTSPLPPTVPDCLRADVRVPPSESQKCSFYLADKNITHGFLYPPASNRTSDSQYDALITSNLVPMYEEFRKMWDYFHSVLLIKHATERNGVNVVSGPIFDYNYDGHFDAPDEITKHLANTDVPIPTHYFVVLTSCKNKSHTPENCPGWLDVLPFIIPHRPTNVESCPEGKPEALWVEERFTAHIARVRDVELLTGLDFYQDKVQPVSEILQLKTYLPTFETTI
Kind of data set: Hydrolytic stability of the compound assessed as human NPP3-mediated hydrolysis after 3 hrs by HPLC analysis. In kind it is ADME. The note with it: human NPP3 enzyme, read-out: Activity. In a few lines:
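Human NPP1 (56.15 µg) or NPP3 (57.78 µg) extract was pre-incubated 3 min at 37 °C in 1 mM CaCl2, 200 mM NaCl, 10 mM KCl, 100 mM Tris pH 8.5. Reaction was started with 4 mM compound stock and stopped after 2 h (NPP1) or 3 h (NPP3) in ice-cold 1 M perchloric acid, then neutralized with KOH. HPLC measured the nucleoside monophosphate peak area minus a no-enzyme acid control. Mean ± S.D. of two experiments.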

Sequence of P2Y purinoceptor 6 (Q15077 whole entry, the tested form may be a part): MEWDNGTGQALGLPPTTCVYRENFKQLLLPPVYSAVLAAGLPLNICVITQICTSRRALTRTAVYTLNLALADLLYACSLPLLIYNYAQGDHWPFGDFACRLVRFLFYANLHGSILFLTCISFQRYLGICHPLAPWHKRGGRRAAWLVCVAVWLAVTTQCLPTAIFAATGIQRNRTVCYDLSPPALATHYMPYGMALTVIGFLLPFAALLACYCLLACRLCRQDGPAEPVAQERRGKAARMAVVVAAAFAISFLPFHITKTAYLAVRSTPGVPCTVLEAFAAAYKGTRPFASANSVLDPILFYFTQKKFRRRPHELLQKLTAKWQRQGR

Take `[BH3-][P@@](=O)(OC[C@H]1O[C@@H](n2cc(OC)c(=O)[nH]c2=O)[C@H](O)[C@@H]1O)OP(=O)([O-])[O-].[Na+].[Na+].[Na+]`: the Drug degradation result in data set [1] and in data set [2] was “Active” each time.

Take `B[P@@](=O)(OC[C@H]1O[C@@H](n2cc(OC)c(=O)[nH]c2=O)[C@H](O)[C@@H]1O)OP(=O)(O)O`: the half-maximal effective concentration (EC50) (in general, the midpoint of the concentration-response curve) in data set [3] worked out at 8 nM. Further, the Drug metabolism entry in data set [4] and in data set [5] was “Active” in each case. For the same compound, the metabolised at 2 h in data set [6] came out at 15%. Moreover, the half-life – broadly, the time needed for the level to fall by half in the phase considered – in data set [7] is 21 h. Also, the metabolised at 3 h in data set [8] was determined as 28%.
